Measured values gathered from unrelated publications.
Compare with care: the assays were run in different laboratories.

Structure (SMILES) | tested on | test | system | conditions | measurement | result
CC(C)(C)c1ccc(O)c(CN(Cc2cc(C(C)(C)C)ccc2O)C2CCC(NC(N)=O)CC2)c1 (stereo not shown) | – | – | male C57BL/6 mouse, plasma | intraperitoneal, 5 mg/kg, single dose | half-life | 2.4 h
CC(C)Oc1cccc(-c2cnc(N3CCC(C(N)=O)CC3)s2)c1 | – | – | male Swiss mouse, brain | oral, 30 mg/kg, 12 h, single dose | concentration | 0 nM
CC1=CC[C@H]2[C@@H]([C@@H]1CC[C@H]1[C@]3(C)CC[C@H](O)C(C)(C)O[C@H]3CC[C@]1(C)O)C(C)(C)CC[C@]2(C)O | KB 3-1 | cell growth or viability, MTT | – | 72 h | IC50 | > 50 µM
CN(CCC(=O)O)C(=O)c1ccc2c(c1)CC[C@@H]1[C@@H]2CC[C@]2(C)C(c3cncc(F)c3)=CC[C@@H]12 | UDP-glucuronosyltransferase 1A1 (UGT1A1, Homo sapiens, UniProt P22309) | enzyme activity, inhibitor | human, liver microsomes | – | IC50 | 4.1 µM
CC(C)=CCC[C@@]1(C)C(CC[C@H]2[C@]3(C)CC[C@H](O)C(C)(C)O[C@H]3CC[C@@]2(C)O)=C(C)CC[C@H]1O | KB 3-1 | cell growth or viability, MTT | – | 72 h | IC50 | > 50 µM
CC(C)CN(C[C@@H](O)[C@H](Cc1ccccc1)NC(=O)O[C@H]1CO[C@H]2OCC[C@H]21)S(=O)(=O)c1ccc(N)cc1 | – | – | BALB/c mouse, plasma | intravenous, 25 mg/kg, 1 h | concentration | 397 ng/mL
COc1ccc(S(=O)(=O)ON=C2C=C(C)C(=O)C(C)=C2)cc1 | HMEC | cell growth or viability | – | – | CC50 | > 15.5 µM
CC(C)(O)c1ccccc1-c1ccc2[nH]c(/C=C/c3ccc(C(F)(F)F)cc3)nc2c1 | – | – | male human, plasma | oral, 15 mg, single dose, fasted, healthy volunteers | MRT | 84 h
CC(C)(Nc1nc(-c2ccccn2)nc2ccccc12)c1ccccn1 | – | – | female BALB/c mouse, plasma | oral, 50 mg/kg, 4 h | concentration | 5060 ng/mL
c1cnc2ccc(Nc3nc(NC4CC4)c4nc[nH]c4n3)cc2c1 | – | – | human, plasma | oral, 100 mg/m², patients | MRT(0-t) | 8.1 h
